Experimental data as given in ChEMBL document CHEMBL1255462, “Antiviral activity of a small-molecule inhibitor of filovirus infection” (Antimicrob Agents Chemother, 2010).
The source made the active and inactive calls. No cut-off for these calls is given here.

Tests used:
Ebolavirus [1] = test: Antiviral activity against Ebola-like viruses infected in C57BL/6 mouse assessed as serum aspartate aminotransferase at 10 mg/kg, ip after 24 hrs measured on 6 days postinfection; type: functional; conditions: route intraperitoneal
Outline: (§1)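 C57BL/6 mice received 10 mg/kg i.p. in saline, or vehicle, 24 h postinfection. Five mice per group were sacrificed on days 2, 4 and 6. Serum was frozen at -70°C until all samples were collected, then assayed for ALT, AST and ALP (U/liter). Values are group means compared with vehicle.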

Marburgvirus [2] = test: Antiviral activity against Marburgvirus infected in BALB/C mouse assessed as protection against virus challenge at 10 mg/kg, ip measured for 14 days; type: functional, organism-based; set-up: dose 10 mg/kg
Outline: (§2)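 Compound given once i.p. in 0.9% saline at day 1 postinfection, with vehicle-treated controls. Health and mortality recorded twice daily for 14 days. Animals surviving 14 days were scored as protected, and survival curves were compared by Kaplan-Meier analysis.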

[3] = Cytotoxicity against human PBMC after 72 hrs; type: cell-based; conditions: PBMC (peripheral blood mononuclear cells)
Ebolavirus [4] = test: Antiviral activity against Ebola-like viruses infected in C57BL/6 mouse kidney assessed as reduction in viral burden at 10 mg/kg, ip single dose; type: functional; conditions: route intraperitoneal
[5] = Antiviral activity against Lake Victoria marburgvirus - Ci67 in overnight pretreated african green monkey Vero E6 cells at 10 uM after 48 hrs by standard virus yield reduction assay; type: functional; set-up: scale not given: the % may be the effect or the level left
[6] = Cytotoxicity against human Hep2 cells after 72 hrs; type: cell-based, HEp-2
Outline: (§3)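 Confluent monolayers were treated in triplicate with serially diluted compound at 0.0018 to 320 µM for 72 h. Viability was read by CellTiter Glo luminescence, and CC50 was determined.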

Mus musculus [7] = test: Toxicity in Ebola-like viruses infected in C57BL/6 mouse spleen assessed as mild lymphocytolysis at 10 mg/kg, ip single dose measured after 4 days; type: organism-based; set-up: dose 10 mg/kg, route intraperitoneal; conditions: in vivo, 96 h
Ebolavirus [8] = test: Antiviral activity against Sudan ebolavirus expressing GFP in african green monkey Vero E6 cells after 48 hrs by standard plaque assay; type: functional, cell-based; conditions: Orthoebolavirus
Ebolavirus [9] = test: Antiviral activity against Ebola-like viruses infected in C57BL/6 mouse assessed as serum alkaline phosphatase at 10 mg/kg, ip after 24 hrs measured on 4 days postinfection; type: functional; conditions: route intraperitoneal; outline: as §1
Ebolavirus [10] = test: Antiviral activity against Ebola-like viruses infected in C57BL/6 mouse assessed as serum alkaline phosphatase at 10 mg/kg, ip after 24 hrs measured on 2 days postinfection; type: functional; conditions: route intraperitoneal; outline: as §1
[11] = Antiviral activity against Lake Victoria marburgvirus - Ravn in overnight pretreated african green monkey Vero E6 cells at 25 uM after 48 hrs by standard virus yield reduction assay; type: functional; set-up: scale not given: the % may be the effect or the level left
Ebolavirus [12] = test: Antiviral activity against Ebola-like viruses infected in C57BL/6 mouse liver assessed as reduction in viral burden at 10 mg/kg, ip single dose; type: functional; conditions: route intraperitoneal
Ebolavirus [13] = test: Antiviral activity against Ebola-like viruses infected in C57BL/6 mouse assessed as increase in mouse survival at 5 mg/kg, ip single injection; type: functional; conditions: route intraperitoneal; outline: as §2
[14] = Antiviral activity against Lake Victoria marburgvirus - Ravn in overnight pretreated african green monkey Vero E6 cells after 48 hrs by standard virus yield reduction assay; type: functional, cell-based; conditions: Kenya, 1987, Vero
[15] = Cytotoxicity against human A549 cells after 72 hrs; type: cell-based; outline: as §3
Ebolavirus [16] = test: Antiviral activity against Ebola-like viruses infected in C57BL/6 mouse assessed as serum alanine aminotransferase at 10 mg/kg, ip after 24 hrs measured on 4 days postinfection; type: functional; conditions: route intraperitoneal; outline: as §1
Ebolavirus [17] = test: Antiviral activity against Ebola-like viruses infected in C57BL/6 mouse assessed as serum aspartate aminotransferase at 10 mg/kg, ip after 24 hrs measured on 2 days postinfection; type: functional; conditions: route intraperitoneal; outline: as §1
Ebolavirus [18] = test: Antiviral activity against Ebola-like viruses infected in C57BL/6 mouse assessed as serum alanine aminotransferase at 10 mg/kg, ip after 24 hrs measured on 6 days postinfection; type: functional; conditions: route intraperitoneal; outline: as §1
[19] = Cytotoxicity against african green monkey Vero E6 cells after 72 hrs; type: cell-based; conditions: chlorocebus sabaeus; outline: as §3
Marburgvirus [20] = test: Antiviral activity against Marburgvirus infected in BALB/C mouse assessed as protection against virus challenge at 5 mg/kg, ip administered 1 day postinfection; type: functional; conditions: route intraperitoneal; outline: as §2
[21] = Cytotoxicity against MDCK cells after 72 hrs; type: cell-based, Canis lupus familiaris; conditions: dog; outline: as §3
Mus musculus [22] = test: Toxicity in Ebola-like viruses infected in C57BL/6 mouse assessed as mild hepatitis with hepatocellular necrosis at 10 mg/kg, ip single dose measured after 4 days; type: organism-based; set-up: dose 10 mg/kg, route intraperitoneal; conditions: in vivo, 96 h
[23] = Antiviral activity against Lake Victoria marburgvirus - Ci67 in overnight pretreated african green monkey Vero E6 cells after 48 hrs by standard virus yield reduction assay; type: functional
Ebolavirus [24] = test: Antiviral activity against Zaire ebolavirus expressing GFP in african green monkey Vero E6 cells after 48 hrs by standard plaque assay; type: functional, cell-based
[25] = Cytotoxicity against human HEK293 cells after 72 hrs; type: cell-based; outline: as §3
Ebolavirus [26] = test: Antiviral activity against Ebola-like viruses infected in C57BL/6 mouse assessed as serum aspartate aminotransferase at 10 mg/kg, ip after 24 hrs measured on 4 days postinfection; type: functional; conditions: route intraperitoneal; outline: as §1
Ebolavirus [27] = test: Antiviral activity against Ebola-like viruses infected in C57BL/6 mouse assessed as serum alkaline phosphatase at 10 mg/kg, ip after 24 hrs measured on 6 days postinfection; type: functional; conditions: route intraperitoneal; outline: as §1
Ebolavirus [28] = test: Antiviral activity against Ebola-like viruses infected in C57BL/6 mouse spleen assessed as reduction in viral burden at 10 mg/kg, ip single dose; type: functional; conditions: route intraperitoneal
Ebolavirus [29] = test: Antiviral activity against Zaire ebolavirus expressing GFP in african green monkey Vero E6 cells at >=0.8 uM after 48 hrs by standard plaque assay; type: functional
Ebolavirus [30] = test: Antiviral activity against Ebola-like viruses infected in C57BL/6 mouse assessed as serum alanine aminotransferase at 10 mg/kg, ip after 24 hrs measured on 2 days postinfection; type: functional; conditions: route intraperitoneal; outline: as §1

With `N=C(N)c1ccc2oc(/C=C/c3nc4cc(C(=N)N)ccc4[nH]3)cc2c1` the Activity (Ebolavirus [1]) was 207 U/L, the Activity (Marburgvirus [2]) was “Active” and the CC50 at 72 h [3] was at least 50000 nM. For the same compound, the log10cfu (Ebolavirus [4]) was 1, the Activity [5] was over 90% and the CC50 at 72 h [6] was at least 50000 nM. For the same compound, the Activity (Mus musculus [7]) was “Toxic”, the EC50 (Ebolavirus [8]) was 420 nM and the EC90 (Ebolavirus [8]) was 960 nM. It also gave an Activity (Ebolavirus [9]) of 65 U/L, an Activity (Ebolavirus [10]) of 57 U/L and an Activity [11] of over 99.9%. It also gave a log10cfu (Ebolavirus [12]) of 1, an Activity (Ebolavirus [13]) of 60% and an EC50 [14] of 2500 nM. The CC50 at 72 h [15] was at least 50000 nM, the Activity (Ebolavirus [16]) was 23 U/L and the Activity (Ebolavirus [17]) was 237 U/L. For the same compound, the Activity (Ebolavirus [18]) was 87 U/L, the CC50 at 72 h [19] was at least 50000 nM and the Activity (Marburgvirus [20]) was 40%. For the same compound, the CC50 at 72 h [21] was at least 50000 nM, the Activity (Mus musculus [22]) was “Toxic” and the CC50 [23] was 2500 nM. For the same compound, the Activity (Ebolavirus [24]) was “Dose-dependent effect”, the EC50 (Ebolavirus [24]; Orthoebolavirus) was 100 nM and the EC90 (Ebolavirus [24]; Orthoebolavirus) was 330 nM. It also gave a CC50 at 72 h [25] of at least 50000 nM, an Activity (Ebolavirus [26]) of 54 U/L and an Activity (Ebolavirus [27]) of 67 U/L. The log10cfu (Ebolavirus [28]) was 1, the “inhibition (INH)” value (Ebolavirus [29]) was “>=0.8%” and the Activity (Ebolavirus [30]) was 148 U/L.
